From ChEMBL document CHEMBL1949633, “Novel morpholine ketone analogs as potent histamine H3 receptor inverse agonists with wake activity” (Bioorg Med Chem Lett, 2012)
pIC50, pKi: −log10 of the molar value. Each block holds one molecule with its values, some of them ahead of it. The source made the active and inactive calls. No cut-off for these calls is given here.

Legend:
[1] = target: Histamine H3 receptor (Rattus norvegicus, UniProt Q9QYN8); assay: Displacement of [3H]NAMH from rat histamine H3 receptor
Summary of the method: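 Radioligand binding with [3H]NAMH in membranes from cells transfected with human or rat H3 receptor. Ki values averaged from at least two determinations; assay-to-assay variation typically within 2.5-fold.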

[2] = target: Histamine H3 receptor (Homo sapiens, UniProt Q9Y5N1); assay: Displacement of [3H]NAMH from human histamine H3 receptor
[3] = Half life in human liver microsomes; type: ADME, Microsome
[4] = Half life in rat liver microsomes; type: ADME, Microsome
[5] = Half life in dog liver microsomes; type: ADME, Canis lupus familiaris, Microsome
[6] = Half life in mouse liver microsomes; type: ADME, Microsome
[7] = Aqueous solubility of the compound at pH 7.4; type: physicochemical; details: aqueous medium
[8] = target: Sigma non-opioid intracellular receptor 1 (Homo sapiens) (UniProt Q99720); assay: Inhibition of human sigma 1 receptor at 10 uM
Summary of the method: (§1)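 Selectivity panel of 70 GPCRs, ion channels and enzymes run by a contract screening service; percent inhibition at 10 µM test concentration.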

[9] = target: Nischarin (Rattus norvegicus) (UniProt Q4G017); assay: Inhibition of rat imidazoline I2 receptor at 10 uM; summary of the method: as §1
[10] = target: T1, Cytochrome P450 1A2 (Homo sapiens, UniProt P05177); assay: Inhibition of CYP1A2; type: ADME
T1 sequence (P05177 whole entry): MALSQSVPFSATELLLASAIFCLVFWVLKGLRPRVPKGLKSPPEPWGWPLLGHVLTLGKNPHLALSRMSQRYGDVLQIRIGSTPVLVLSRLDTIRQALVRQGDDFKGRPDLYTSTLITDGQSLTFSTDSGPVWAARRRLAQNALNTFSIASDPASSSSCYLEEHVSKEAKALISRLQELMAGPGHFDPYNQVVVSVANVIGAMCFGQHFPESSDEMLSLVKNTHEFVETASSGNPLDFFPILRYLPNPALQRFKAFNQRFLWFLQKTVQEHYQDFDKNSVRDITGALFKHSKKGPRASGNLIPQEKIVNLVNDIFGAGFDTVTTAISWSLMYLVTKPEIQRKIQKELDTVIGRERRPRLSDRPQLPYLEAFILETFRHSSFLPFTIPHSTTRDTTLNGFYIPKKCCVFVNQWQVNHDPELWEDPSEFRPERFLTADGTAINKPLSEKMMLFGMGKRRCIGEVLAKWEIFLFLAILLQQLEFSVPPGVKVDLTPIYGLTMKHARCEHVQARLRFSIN

[11] = target: Cytochrome P450 2C9 (Homo sapiens, UniProt P11712); assay: Inhibition of CYP2C9; type: ADME
[12] = target: Cytochrome P450 2C19 (Homo sapiens, UniProt P33261); assay: Inhibition of CYP2C19; type: ADME
[13] = target: Cytochrome P450 2D6 (Homo sapiens, UniProt P10635); assay: Inhibition of CYP2D6; type: ADME
[14] = target: Cytochrome P450 3A4 (Homo sapiens, UniProt P08684); assay: Inhibition of CYP3A4; type: ADME
[15] = test system: Rattus norvegicus; assay: AUC (0 to 6 hrs) in rat at 5 mg/kg, po; type: ADME, organism-based, Plasma; parameters: time < 6 hr, dose 5 mg/kg, route oral; details: in vivo
[16] = Oral bioavailability in rat at 5 mg/kg; type: ADME, organism-based; details: in vivo
Summary of the method: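 Rats received 5 mg/kg po in 50% Tween 80, 40% propylene carbonate and 10% propylene glycol. The iv comparison dose was formulated in 3% DMSO, 30% solutol and 67% phosphate-buffered saline.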

[17] = Drug uptake in rat brain at 10 mg/kg, ip measured after 1 hr; type: ADME, organism-based; parameters: dose 10 mg/kg, route intraperitoneal; details: read-out: Drug uptake
Summary of the method: (§2)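 Male-unspecified rats dosed 10 mg/kg ip in 0.5% methylcellulose, 0.2% Tween 80 in water; brain concentration (ng/g) measured at 1, 4, 6 and 24 h post dose. Brain-to-plasma ratio taken at 1 h.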

[18] = Ratio of drug uptake in rat brain to plasma at 10 mg/kg, ip measured after 1 hr; type: ADME, organism-based; parameters: dose 10 mg/kg, route intraperitoneal; details: read-out: BPR; summary of the method: as §2
[19] = test system: Rattus norvegicus; assay: Effect on sleep-awake cycle in ip dosed EEG/EMG Sprague-Dawley rat model assessed as wake promotion after 4 hrs; type: functional, organism-based
[20] = test system: Rattus norvegicus; assay: Effect on sleep-awake cycle in ip dosed EEG/EMG Sprague-Dawley rat model assessed as wake promotion time at 10 mg/kg, ip (reference value: 101 +/- 7 mins); type: functional; details: route intraperitoneal
[21] = test system: Rattus norvegicus; assay: Effect on sleep-awake cycle in ip dosed EEG/EMG Sprague-Dawley rat model assessed as wake promotion time at 30 mg/kg, ip (reference value: 101 +/- 7 mins); type: functional; details: route intraperitoneal
[22] = test system: Rattus norvegicus; assay: Effect on sleep-awake cycle in ip dosed EEG/EMG Sprague-Dawley rat model assessed as wake promotion time at 60 mg/kg, ip (reference value: 101 +/- 7 mins); type: functional; details: route intraperitoneal
[23] = test system: Rattus norvegicus; assay: Effect on sleep-awake cycle in EEG/EMG Sprague-Dawley rat model assessed as wake promotion at 60 mg/kg, ip after 4 hrs; type: functional; details: route intraperitoneal
[24] = test system: Rattus norvegicus; assay: Effect on sleep-awake cycle in EEG/EMG Sprague-Dawley rat model assessed as wake promotion at 60 mg/kg, ip after 4 hrs relative to control; type: functional; details: route intraperitoneal
Summary of the method: (§3)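 Male Sprague Dawley rats were surgically implanted for chronic EEG and EMG recording and dosed ip at 10, 30 or 60 mg/kg or with vehicle. Line 2 is read as cumulative time awake over 4 h post-dose (4 h AUC), or percent time awake. Line 1 is theta-range EEG power (~6–9 Hz, FFT amplitude) at 1 h. n = 7-8/group; Dunnett's test versus vehicle.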

[25] = test system: Rattus norvegicus; assay: Effect on sleep-awake cycle in EEG/EMG Sprague-Dawley rat model assessed as increase in slow-wave sleep at 30 mg/kg, ip after 4 hrs; type: functional, organism-based; parameters: dose 30 mg/kg
[26] = test system: Rattus norvegicus; assay: Effect on sleep-awake cycle in EEG/EMG Sprague-Dawley rat model assessed as increase in slow-wave sleep at 60 mg/kg, ip after 4 hrs; type: functional, organism-based; parameters: dose 60 mg/kg
[27] = test system: Rattus norvegicus; assay: Effect on sleep-awake cycle in EEG/EMG Sprague-Dawley rat model assessed as increase in rapid eye movement sleep at 30 mg/kg, ip after 4 hrs; type: functional, organism-based; parameters: dose 30 mg/kg
[28] = test system: Rattus norvegicus; assay: Effect on sleep-awake cycle in EEG/EMG Sprague-Dawley rat model assessed as increase in rapid eye movement sleep at 60 mg/kg, ip after 4 hrs; type: functional, organism-based; parameters: dose 60 mg/kg
[29] = test system: Rattus norvegicus; assay: Effect on sleep-awake cycle in EEG/EMG Sprague-Dawley rat model assessed as sleep rebound at 10 to 60 mg/kg, ip up to 22 hrs; type: functional, organism-based
[30] = test system: Rattus norvegicus; assay: Toxicity in EEG/EMG Sprague-Dawley rat model assessed as adverse EEG activity at 10 to 60 mg/kg, ip; type: organism-based; parameters: dose 10-60 mg/kg, route intraperitoneal; details: in vivo
[31] = test system: Rattus norvegicus; assay: Effect on sleep-awake cycle in EEG/EMG Sprague-Dawley rat model assessed as increase in EEG theta range at 30 to 60 mg/kg, ip after 1 hr; type: functional; details: dose mg/kg 30-60; route intraperitoneal; summary of the method: as §3
[32] = test system: Rattus norvegicus; assay: Effect on sleep-awake cycle in EEG/EMG Sprague-Dawley rat model assessed as change in EEG theta frequency at 30 to 60 mg/kg, ip after 1 hr; type: functional, organism-based
[33] = Drug uptake in rat brain at 10 mg/kg, ip measured after 4 hrs; type: ADME, organism-based; parameters: dose 10 mg/kg, route intraperitoneal; details: read-out: Drug uptake; summary of the method: as §2
[34] = Drug uptake in rat brain at 10 mg/kg, ip measured after 6 hrs; type: ADME, organism-based; parameters: dose 10 mg/kg, route intraperitoneal; details: read-out: Drug uptake; summary of the method: as §2
[35] = test system: Brain; assay: Drug uptake in rat brain at 10 mg/kg, ip measured after 24 hrs; type: ADME, organism-based; parameters: dose 10 mg/kg, route intraperitoneal; details: in vivo; summary of the method: as §2

Histamine H3 receptor (Rattus norvegicus, UniProt Q9QYN8), sequence (Q9QYN8 whole entry): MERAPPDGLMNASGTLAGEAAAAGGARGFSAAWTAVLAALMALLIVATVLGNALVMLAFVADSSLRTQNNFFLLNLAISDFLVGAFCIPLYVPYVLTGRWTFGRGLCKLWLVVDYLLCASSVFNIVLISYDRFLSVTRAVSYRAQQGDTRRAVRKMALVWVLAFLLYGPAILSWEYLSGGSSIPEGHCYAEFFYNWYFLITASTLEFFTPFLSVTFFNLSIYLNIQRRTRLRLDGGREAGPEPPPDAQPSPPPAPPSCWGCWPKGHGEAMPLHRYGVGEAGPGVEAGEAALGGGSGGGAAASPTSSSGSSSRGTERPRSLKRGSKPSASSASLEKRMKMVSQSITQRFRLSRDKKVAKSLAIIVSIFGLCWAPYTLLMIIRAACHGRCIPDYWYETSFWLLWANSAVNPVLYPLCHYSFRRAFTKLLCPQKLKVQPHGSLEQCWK
Histamine H3 receptor (Homo sapiens, UniProt Q9Y5N1), sequence (Q9Y5N1 whole entry): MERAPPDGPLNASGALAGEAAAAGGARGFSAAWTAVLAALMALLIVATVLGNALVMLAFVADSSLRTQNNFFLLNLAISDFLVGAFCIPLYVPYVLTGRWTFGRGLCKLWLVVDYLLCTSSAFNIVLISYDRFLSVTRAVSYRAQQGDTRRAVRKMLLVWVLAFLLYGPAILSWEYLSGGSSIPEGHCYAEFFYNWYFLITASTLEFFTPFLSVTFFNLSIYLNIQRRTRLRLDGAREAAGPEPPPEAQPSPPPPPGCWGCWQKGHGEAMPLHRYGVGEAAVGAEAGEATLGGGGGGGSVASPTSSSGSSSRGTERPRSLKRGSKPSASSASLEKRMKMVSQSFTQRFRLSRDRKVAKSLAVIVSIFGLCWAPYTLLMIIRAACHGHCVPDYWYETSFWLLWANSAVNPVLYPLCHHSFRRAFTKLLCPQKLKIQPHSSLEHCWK
Nischarin (Rattus norvegicus), sequence (Q4G017 whole entry): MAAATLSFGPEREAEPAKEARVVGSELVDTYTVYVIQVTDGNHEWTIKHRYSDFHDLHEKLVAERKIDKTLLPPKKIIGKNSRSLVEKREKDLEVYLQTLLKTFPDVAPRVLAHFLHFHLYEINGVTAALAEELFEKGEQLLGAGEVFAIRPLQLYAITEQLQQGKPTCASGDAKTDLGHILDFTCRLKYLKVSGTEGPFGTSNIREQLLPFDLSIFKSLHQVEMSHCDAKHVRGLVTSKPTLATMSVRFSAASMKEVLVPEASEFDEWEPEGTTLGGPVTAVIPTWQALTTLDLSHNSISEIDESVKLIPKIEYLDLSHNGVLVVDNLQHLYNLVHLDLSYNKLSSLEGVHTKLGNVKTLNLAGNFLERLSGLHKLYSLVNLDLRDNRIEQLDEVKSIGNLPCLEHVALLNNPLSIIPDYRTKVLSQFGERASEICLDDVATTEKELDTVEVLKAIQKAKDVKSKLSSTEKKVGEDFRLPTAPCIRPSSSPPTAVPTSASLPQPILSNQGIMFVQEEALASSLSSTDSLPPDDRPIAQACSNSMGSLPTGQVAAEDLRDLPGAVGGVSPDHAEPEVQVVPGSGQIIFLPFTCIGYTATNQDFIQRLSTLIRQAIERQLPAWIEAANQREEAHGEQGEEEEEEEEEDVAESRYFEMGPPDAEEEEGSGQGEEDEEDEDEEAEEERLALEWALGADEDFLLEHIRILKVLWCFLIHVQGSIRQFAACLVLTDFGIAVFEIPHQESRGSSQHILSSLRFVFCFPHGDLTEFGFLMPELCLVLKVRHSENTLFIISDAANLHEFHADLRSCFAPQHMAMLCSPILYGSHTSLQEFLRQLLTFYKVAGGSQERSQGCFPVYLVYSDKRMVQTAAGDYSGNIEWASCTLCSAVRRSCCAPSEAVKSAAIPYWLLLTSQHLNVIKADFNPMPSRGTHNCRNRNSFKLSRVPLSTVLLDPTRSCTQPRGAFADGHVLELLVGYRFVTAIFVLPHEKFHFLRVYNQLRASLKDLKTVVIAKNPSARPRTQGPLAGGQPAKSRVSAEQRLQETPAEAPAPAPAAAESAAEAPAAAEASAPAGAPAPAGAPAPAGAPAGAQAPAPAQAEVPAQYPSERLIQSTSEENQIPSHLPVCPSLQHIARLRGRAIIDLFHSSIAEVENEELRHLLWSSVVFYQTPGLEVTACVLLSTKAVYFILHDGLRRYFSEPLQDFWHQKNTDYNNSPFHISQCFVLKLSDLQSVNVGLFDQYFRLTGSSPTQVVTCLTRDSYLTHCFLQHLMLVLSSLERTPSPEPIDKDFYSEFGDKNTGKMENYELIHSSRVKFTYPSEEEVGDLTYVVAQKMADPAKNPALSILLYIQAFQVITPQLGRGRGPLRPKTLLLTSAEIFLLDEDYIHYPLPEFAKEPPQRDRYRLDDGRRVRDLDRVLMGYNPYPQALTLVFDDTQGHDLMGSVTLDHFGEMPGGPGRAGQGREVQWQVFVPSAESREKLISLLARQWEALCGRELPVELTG
Cytochrome P450 3A4, sequence (P08684 whole entry): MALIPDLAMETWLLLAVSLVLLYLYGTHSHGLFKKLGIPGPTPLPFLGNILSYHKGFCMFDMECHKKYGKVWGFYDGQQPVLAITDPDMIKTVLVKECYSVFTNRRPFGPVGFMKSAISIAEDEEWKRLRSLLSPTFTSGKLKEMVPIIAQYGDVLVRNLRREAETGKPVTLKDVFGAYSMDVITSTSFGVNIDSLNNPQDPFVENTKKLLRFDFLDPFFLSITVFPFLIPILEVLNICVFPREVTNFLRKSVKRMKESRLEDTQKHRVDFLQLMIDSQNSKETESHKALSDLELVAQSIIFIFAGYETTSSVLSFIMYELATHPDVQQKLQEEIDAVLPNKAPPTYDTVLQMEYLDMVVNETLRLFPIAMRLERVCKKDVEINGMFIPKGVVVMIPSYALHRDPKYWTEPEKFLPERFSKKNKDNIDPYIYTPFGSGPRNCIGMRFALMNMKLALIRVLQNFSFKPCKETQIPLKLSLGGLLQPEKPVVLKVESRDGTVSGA
Cytochrome P450 2C9, sequence (P11712 whole entry): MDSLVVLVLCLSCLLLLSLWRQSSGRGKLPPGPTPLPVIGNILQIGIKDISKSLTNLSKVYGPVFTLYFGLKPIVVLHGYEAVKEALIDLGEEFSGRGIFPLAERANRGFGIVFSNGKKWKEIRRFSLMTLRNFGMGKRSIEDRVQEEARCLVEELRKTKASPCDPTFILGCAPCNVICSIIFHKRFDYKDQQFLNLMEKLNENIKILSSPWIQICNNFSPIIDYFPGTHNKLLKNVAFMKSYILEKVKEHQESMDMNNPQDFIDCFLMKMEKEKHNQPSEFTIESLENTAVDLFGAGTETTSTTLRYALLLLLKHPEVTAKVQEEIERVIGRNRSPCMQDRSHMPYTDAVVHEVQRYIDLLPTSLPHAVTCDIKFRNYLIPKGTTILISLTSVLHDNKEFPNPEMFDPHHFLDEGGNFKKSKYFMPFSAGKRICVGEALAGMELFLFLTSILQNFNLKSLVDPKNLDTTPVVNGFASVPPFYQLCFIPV
Cytochrome P450 2D6, sequence (P10635 whole entry): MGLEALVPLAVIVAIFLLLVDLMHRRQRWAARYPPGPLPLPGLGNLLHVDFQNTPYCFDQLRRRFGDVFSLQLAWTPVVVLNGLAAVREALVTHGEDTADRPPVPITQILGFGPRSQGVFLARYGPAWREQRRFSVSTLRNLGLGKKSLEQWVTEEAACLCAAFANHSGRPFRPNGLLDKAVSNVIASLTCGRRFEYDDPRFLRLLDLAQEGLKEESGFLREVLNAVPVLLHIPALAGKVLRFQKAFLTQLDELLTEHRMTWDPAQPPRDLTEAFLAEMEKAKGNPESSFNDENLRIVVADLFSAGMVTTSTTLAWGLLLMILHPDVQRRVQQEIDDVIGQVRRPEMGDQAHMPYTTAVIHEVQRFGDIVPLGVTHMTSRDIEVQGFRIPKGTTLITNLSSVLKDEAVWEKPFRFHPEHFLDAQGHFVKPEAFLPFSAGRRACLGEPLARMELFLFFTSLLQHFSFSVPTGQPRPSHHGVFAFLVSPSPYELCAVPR
Cytochrome P450 2C19, sequence (P33261 whole entry): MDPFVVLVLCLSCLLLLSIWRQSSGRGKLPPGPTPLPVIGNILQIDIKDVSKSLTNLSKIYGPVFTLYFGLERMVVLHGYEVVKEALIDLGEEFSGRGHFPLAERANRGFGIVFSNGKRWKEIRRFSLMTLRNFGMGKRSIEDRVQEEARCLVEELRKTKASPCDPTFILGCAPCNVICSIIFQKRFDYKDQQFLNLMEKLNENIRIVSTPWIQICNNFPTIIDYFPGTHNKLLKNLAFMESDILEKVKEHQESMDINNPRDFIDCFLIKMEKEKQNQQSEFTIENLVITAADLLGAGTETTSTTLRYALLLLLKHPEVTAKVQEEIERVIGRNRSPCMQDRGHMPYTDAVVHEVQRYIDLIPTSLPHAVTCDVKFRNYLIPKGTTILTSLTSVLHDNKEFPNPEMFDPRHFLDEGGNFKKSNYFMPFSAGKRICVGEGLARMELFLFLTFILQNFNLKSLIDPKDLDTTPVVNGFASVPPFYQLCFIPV
Sigma non-opioid intracellular receptor 1 (Homo sapiens), sequence (Q99720 whole entry): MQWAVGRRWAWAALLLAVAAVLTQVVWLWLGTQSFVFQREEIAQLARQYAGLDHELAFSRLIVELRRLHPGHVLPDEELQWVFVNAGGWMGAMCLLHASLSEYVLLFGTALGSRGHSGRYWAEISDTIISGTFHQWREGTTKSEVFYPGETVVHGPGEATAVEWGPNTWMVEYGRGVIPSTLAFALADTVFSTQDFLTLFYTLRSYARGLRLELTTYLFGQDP

pKi [1]: 7.11
pKi [2]: 8.00
SMILES: C[C@@H]1CN(CC(=O)c2ccc(OCCCN3CCC[C@H]3C)cc2)C[C@H](C)O1

pKi [1]: 6.76
pKi [2]: 7.49
SMILES: O=C(CN1CCCCC1)c1ccc(OCCCN2CCCC2)cc1

pKi [1]: < 5.52
pKi [2]: 5.93
SMILES: COC[C@H]1CCCN1CCCOc1ccc(C(=O)CN2CCOCC2)cc1

pKi [1]: < 5.52
pKi [2]: < 5.52
SMILES: COC[C@@H]1CCCN1CCCOc1ccc(C(=O)CN2CCOCC2)cc1

half-life [3]: 8 min
pKi [1]: 7.48
pKi [2]: 8.05
half-life [4]: 9 min
half-life [5]: 10 min
half-life [6]: > 40 min
SMILES: C[C@@H]1CCCN1CCCOc1ccc(C(=O)C(C)(C)N2CCOCC2)cc1

SMILES: CC(C(=O)c1ccc(OCCCN2CCC[C@H]2C)cc1)N1CCOCC1 (stereo partly specified)
half-life [3]: > 40 min
pKi [1]: 6.98
pKi [2]: 8.10
half-life [4]: > 40 min
half-life [5]: > 40 min
half-life [6]: > 40 min

pKi [1]: 6.61
pKi [2]: 7.72
SMILES: Cc1cc(OCCCN2CCC[C@H]2C)ccc1C(=O)CN1CCOCC1

pKi [1]: < 6.00
pKi [2]: < 6.00
SMILES: CC1(C)CCCN1CCCOc1ccc(C(=O)CN2CCOCC2)cc1

pKi [1]: 7.30
solubility [7]: > 145 µg/mL
inhibition [8]: 78%
inhibition [9]: 67%
pIC50 [10]: < 4.52
pIC50 [11]: < 4.52
pIC50 [12]: < 4.52
pIC50 [13]: < 4.52
pIC50 [14]: < 4.52
AUC [15]: 109 ng·h/mL
bioavailability [16]: 14%
concentration at 1 h [17]: 3770 ng/g
Kp at 1 h [18]: 30.7
SMILES: C[C@@H]1CCCN1CCCOc1ccc(C(=O)CN2CCOCC2)cc1
Activity [19]: Dose-dependent effect
Time [20]: 118 min
Time [21]: 163 min
Time [22]: 222 min
Activity [23]: 93%
fold change (FC) [24]: 2.2
Activity [25]: Active
Activity [26]: Active
Activity [27]: Active
Activity [28]: Active
Activity [29]: inactive
Activity [30]: Non-toxic
fold change (FC) [31]: 2
Activity [32]: inactive

pKi [1]: 7.25
concentration at 1 h [17]: 3930 ng/g
concentration at 4 h [33]: 1610 ng/g
concentration at 6 h [34]: 955 ng/g
Drug uptake [35]: Not Active
SMILES: CC1CCCN1CCCOc1ccc(C(=O)CN2CCOCC2)cc1 (racemic)

pKi [1]: 6.36
pKi [2]: 7.18
SMILES: O=C(CN1CCOCC1)c1ccc(OCCCN2CCCCC2)cc1

pKi [1]: 6.05
SMILES: C[C@H]1CCCN1CCCOc1ccc(C(=O)CN2CCOCC2)cc1

pKi [1]: 6.23
pKi [2]: 6.97
SMILES: O=C(CN1CCOCC1)c1ccc(OCCCN2CCCC2)cc1
